Values after ≈ are worked out from the molar mass of the structure shown.
Columns and labels:
Type in all cases: functional
[1] = system: Staphylococcus aureus; assay: Antibacterial activity against methicillin-resistant Staphylococcus aureus CA ATCC BAA-1680 by microdilution technique
[2] = system: Staphylococcus aureus; assay: Antibacterial activity against methicillin-resistant Staphylococcus aureus ATCC 700698 by microdilution technique
[3] = system: Staphylococcus aureus; assay: Antibacterial activity against methicillin-resistant Staphylococcus aureus ATCC BAA-39 by microdilution technique
[4] = system: Staphylococcus aureus; assay: Antibacterial activity against methicillin-resistant Staphylococcus aureus ATCC 700787 by microdilution technique
[5] = system: Staphylococcus aureus; assay: Antibacterial activity against methicillin-resistant Staphylococcus aureus ATCC 34404 by microdilution technique
[6] = system: Staphylococcus aureus; assay: Ratio of MIC for methicillin-resistant Staphylococcus aureus ST239 HS770 in absence of 10% FBS to MIC for methicillin-resistant Staphylococcus aureus ST239 HS770 in presence of 10% FBS
Method in brief: (§1)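 MIC determined by the same turbidity-based microdilution method, once in standard medium and once in medium with 10% fetal serum added, to probe serum protein binding. The ratio is the MIC without serum over the MIC with serum, for each strain.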

[7] = system: Staphylococcus aureus; assay: Ratio of MIC for methicillin-resistant Staphylococcus aureus CA ATCC BAA-1680 in absence of 10% FBS to MIC for methicillin-resistant Staphylococcus aureus CA ATCC BAA-1680 in presence of 10% FBS; method in brief: as §1
[8] = system: Staphylococcus aureus; assay: Ratio of MIC for methicillin-resistant Staphylococcus aureus ATCC BAA-39 in absence of 10% FBS to MIC for methicillin-resistant Staphylococcus aureus ATCC BAA-39 in presence of 10% FBS; method in brief: as §1
[9] = system: Staphylococcus aureus; assay: Ratio of MIC for methicillin-resistant Staphylococcus aureus ATCC 700698 in absence of 10% FBS to MIC for methicillin-resistant Staphylococcus aureus ATCC 700698 in presence of 10% FBS; method in brief: as §1
[10] = system: Staphylococcus aureus; assay: Ratio of MIC for methicillin-resistant Staphylococcus aureus ATCC 700787 in absence of 10% FBS to MIC for methicillin-resistant Staphylococcus aureus ATCC 700787 in presence of 10% FBS; method in brief: as §1
[11] = system: Staphylococcus aureus; assay: Ratio of MIC for methicillin-resistant Staphylococcus aureus ATCC 34404 in absence of 10% FBS to MIC for methicillin-resistant Staphylococcus aureus ATCC 34404 in presence of 10% FBS; method in brief: as §1
[12] = system: Staphylococcus aureus; assay: Antibacterial activity against methicillin-resistant Staphylococcus aureus ST239 HS770 by microdilution technique

O=C(O)[C@H](Cc1ccccc1)N1C(=O)/C(=C/c2cccc(Cc3ccccc3)c2)SC1=S
MIC [1]: 1.95 µg/mL (≈ 4.24 µM) | MIC [2]: 3.9 µg/mL (≈ 8.49 µM) | MIC [3]: 1.95 µg/mL (≈ 4.24 µM) | MIC [4]: 3.9 µg/mL (≈ 8.49 µM) | MIC [5]: 1.95 µg/mL (≈ 4.24 µM)

O=C(O)[C@H](Cc1ccccc1)N1C(=O)/C(=C/c2cccc(Oc3ccc(Cl)c(Cl)c3)c2)SC1=S
Ratio [6]: 2 | Ratio [7]: 2 | Ratio [8]: 2 | Ratio [9]: 2 | Ratio [10]: 2 | Ratio [11]: 2 | MIC [1]: 1.95 µg/mL (≈ 3.68 µM) | MIC [2]: 1.95 µg/mL (≈ 3.68 µM) | MIC [3]: 1.95 µg/mL (≈ 3.68 µM) | MIC [4]: 3.9 µg/mL (≈ 7.35 µM) | MIC [5]: 0.98 µg/mL (≈ 1.85 µM)

O=C(O)[C@H](Cc1ccccc1)N1C(=O)/C(=C/c2ccc(Oc3ccccc3)cc2)SC1=S
MIC [12]: 7.8 µg/mL (≈ 16.9 µM) | MIC [1]: 1.95 µg/mL (≈ 4.22 µM) | MIC [2]: 1.95 µg/mL (≈ 4.22 µM) | MIC [3]: 3.9 µg/mL (≈ 8.45 µM) | MIC [4]: 7.8 µg/mL (≈ 16.9 µM) | MIC [5]: 1.95 µg/mL (≈ 4.22 µM)

O=C(O)[C@H](Cc1ccccc1)N1C(=O)/C(=C/c2cccc(Cc3ccc(Cl)c(Cl)c3)c2)SC1=S
MIC [12]: 15.6 µg/mL (≈ 29.5 µM) | MIC [1]: 31.2 µg/mL (≈ 59.1 µM) | MIC [2]: 31.2 µg/mL (≈ 59.1 µM) | MIC [3]: 15.6 µg/mL (≈ 29.5 µM) | MIC [4]: 62.5 µg/mL (≈ 118 µM) | MIC [5]: 31.2 µg/mL (≈ 59.1 µM)

O=C(O)[C@H](Cc1ccccc1)N1C(=O)/C(=C/c2cccc(OCC3CC3)c2)SC1=S
MIC [12]: 15.6 µg/mL (≈ 35.5 µM) | MIC [1]: 15.6 µg/mL (≈ 35.5 µM) | MIC [2]: 15.6 µg/mL (≈ 35.5 µM) | MIC [3]: 15.6 µg/mL (≈ 35.5 µM) | MIC [4]: 15.6 µg/mL (≈ 35.5 µM) | MIC [5]: 15.6 µg/mL (≈ 35.5 µM)

O=C(O)[C@H](Cc1ccccc1)N1C(=O)/C(=C/c2cccc(-c3cncnc3)c2)SC1=S
MIC [12]: 125 µg/mL (≈ 279 µM) | MIC [1]: 125 µg/mL (≈ 279 µM) | MIC [2]: 125 µg/mL (≈ 279 µM) | MIC [3]: 125 µg/mL (≈ 279 µM) | MIC [4]: 125 µg/mL (≈ 279 µM) | MIC [5]: 125 µg/mL (≈ 279 µM)

O=C(O)c1cn(C2CC2)c2cc(N3CCNCC3)c(F)cc2c1=O [CIPROFLOXACIN]
MIC [12]: 62.5 µg/mL (≈ 189 µM) | MIC [4]: 62.5 µg/mL (≈ 189 µM) | MIC [5]: ≤ 0.48 µg/mL

O=C(O)[C@@H](Cc1ccccc1)N1C(=O)/C(=C/c2cccc(Oc3cccc(Cl)c3)c2)SC1=S
Ratio [6]: 2 | Ratio [7]: 2 | Ratio [8]: 2 | Ratio [9]: 2 | Ratio [10]: 2 | MIC [12]: 1.95 µg/mL (≈ 3.93 µM) | Ratio [11]: 2 | MIC [1]: 1.95 µg/mL (≈ 3.93 µM) | MIC [2]: 3.9 µg/mL (≈ 7.86 µM) | MIC [3]: 1.95 µg/mL (≈ 3.93 µM) | MIC [4]: 3.9 µg/mL (≈ 7.86 µM) | MIC [5]: 0.98 µg/mL (≈ 1.98 µM)

O=C(O)[C@@H](Cc1ccccc1)N1C(=O)/C(=C/c2cccc(Oc3ccc(Cl)c(Cl)c3)c2)SC1=S
MIC [12]: 3.9 µg/mL (≈ 7.35 µM) | MIC [1]: 3.9 µg/mL (≈ 7.35 µM) | MIC [2]: 1.95 µg/mL (≈ 3.68 µM) | MIC [3]: 1.95 µg/mL (≈ 3.68 µM) | MIC [4]: 15.6 µg/mL (≈ 29.4 µM) | MIC [5]: 1.95 µg/mL (≈ 3.68 µM)

O=C(O)[C@H](Cc1ccccc1)N1C(=O)/C(=C/c2ccccc2OCc2ccccc2)SC1=S
MIC [12]: 7.8 µg/mL (≈ 16.4 µM) | MIC [1]: 7.8 µg/mL (≈ 16.4 µM) | MIC [2]: 7.8 µg/mL (≈ 16.4 µM) | MIC [3]: 15.6 µg/mL (≈ 32.8 µM) | MIC [4]: 15.6 µg/mL (≈ 32.8 µM) | MIC [5]: 7.8 µg/mL (≈ 16.4 µM)

O=C(O)[C@H](Cc1ccccc1)N1C(=O)/C(=C/c2ccccc2Oc2ccc(Cl)c(Cl)c2)SC1=S
MIC [12]: 1.95 µg/mL (≈ 3.68 µM) | MIC [1]: 3.9 µg/mL (≈ 7.35 µM) | MIC [2]: 7.8 µg/mL (≈ 14.7 µM) | MIC [3]: 3.9 µg/mL (≈ 7.35 µM) | MIC [4]: 3.9 µg/mL (≈ 7.35 µM) | MIC [5]: 3.9 µg/mL (≈ 7.35 µM)

O=C(O)[C@H](Cc1ccccc1)N1C(=O)/C(=C/c2cccc(Oc3cccc(Cl)c3)c2)SC1=S
MIC [1]: 15.6 µg/mL (≈ 31.5 µM) | MIC [2]: 15.6 µg/mL (≈ 31.5 µM) | MIC [3]: 15.6 µg/mL (≈ 31.5 µM) | MIC [4]: 15.6 µg/mL (≈ 31.5 µM) | MIC [5]: 15.6 µg/mL (≈ 31.5 µM)

O=C(O)[C@@H](Cc1ccccc1)N1C(=O)/C(=C/c2cccc(Oc3ccccc3)c2)SC1=S
MIC [12]: 3.9 µg/mL (≈ 8.45 µM) | MIC [1]: 1.95 µg/mL (≈ 4.22 µM) | MIC [2]: 1.95 µg/mL (≈ 4.22 µM) | MIC [3]: 3.9 µg/mL (≈ 8.45 µM) | MIC [4]: 3.9 µg/mL (≈ 8.45 µM) | MIC [5]: 3.9 µg/mL (≈ 8.45 µM)

O=C(O)[C@H](Cc1ccccc1)N1C(=O)/C(=C/c2ccccc2-c2ccccc2)SC1=S
MIC [12]: 7.8 µg/mL (≈ 17.5 µM) | MIC [1]: 7.8 µg/mL (≈ 17.5 µM) | MIC [2]: 15.6 µg/mL (≈ 35 µM) | MIC [3]: 7.8 µg/mL (≈ 17.5 µM) | MIC [4]: 15.6 µg/mL (≈ 35 µM) | MIC [5]: 7.8 µg/mL (≈ 17.5 µM)

O=C(O)[C@H](Cc1ccccc1)N1C(=O)/C(=C/c2ccccc2Cc2ccccc2)SC1=S
MIC [12]: 15.6 µg/mL (≈ 33.9 µM) | MIC [1]: 3.9 µg/mL (≈ 8.49 µM) | MIC [2]: 7.8 µg/mL (≈ 17 µM) | MIC [3]: 7.8 µg/mL (≈ 17 µM) | MIC [4]: 7.8 µg/mL (≈ 17 µM) | MIC [5]: 15.6 µg/mL (≈ 33.9 µM)

Reference: ChEMBL document CHEMBL2429740, “The synthesis and SAR study of phenylalanine-derived (Z)-5-arylmethylidene rhodanines as anti-methicillin-resistant Staphylococcus aureus (MRSA) compounds” (2013)
